Bioassay records (PubChem)
T cell modulator – modulators of CD8 T cell-vesicle binding, primary screen, mouse 2C CD8+ T cells, flow cytometry. 0.068% of 330,000 active. 2C CD8+ T cell-vesicle binding; active compounds read low. AID 2052, 2009. response (vesicle binding), % at 7 µM;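 active means response, share of CD8 T cells binding vesicles, and their 90th percentile fluorescence all below set limits, cut at about 80% in these data, passing the limit was not always enough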;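 further: values below 100% mean blocked vesicle binding to the CD8+ T cells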
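Material: murine 2C transgenic CD8+ T lymphocytes / Also added: QL9-peptide-loaded Drosophila micro-vesicles bearing Ld, ICAM-1 and B7-1 / Schedule: binding step 1.5 h, 37 °C, antibody labelling 20 min, ice / Signal: flow cytometry, PE anti-B7-1 (FL2) versus Alexa647 anti-CD8 (FL8), PFA-fixed / Evaluation: percent CD8+ FL2 mean versus row control / Benchmarks: naked versus QL9-loaded vesicles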
GRK2 aptamer HTS – compounds blocking aptamer binding on GRK2 – biochemical, human GRK2, bead flow cytometry, HTS, primary screen. FAM-aptamer displacement from GRK2. inhibition of aptamer binding, % at 10 µM. Beta-adrenergic receptor kinase 1 (Homo sapiens), P25098. 0.59% of 330,000 active. AID 488847, 2010;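 active means inhibition of aptamer binding above 40%, roughly 3 SD of noise, on plates passing a quality check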;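 further: median bead fluorescence of bound FAM aptamer so fluorescent compounds give negative values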
Target sequence (P25098 whole entry, looked up): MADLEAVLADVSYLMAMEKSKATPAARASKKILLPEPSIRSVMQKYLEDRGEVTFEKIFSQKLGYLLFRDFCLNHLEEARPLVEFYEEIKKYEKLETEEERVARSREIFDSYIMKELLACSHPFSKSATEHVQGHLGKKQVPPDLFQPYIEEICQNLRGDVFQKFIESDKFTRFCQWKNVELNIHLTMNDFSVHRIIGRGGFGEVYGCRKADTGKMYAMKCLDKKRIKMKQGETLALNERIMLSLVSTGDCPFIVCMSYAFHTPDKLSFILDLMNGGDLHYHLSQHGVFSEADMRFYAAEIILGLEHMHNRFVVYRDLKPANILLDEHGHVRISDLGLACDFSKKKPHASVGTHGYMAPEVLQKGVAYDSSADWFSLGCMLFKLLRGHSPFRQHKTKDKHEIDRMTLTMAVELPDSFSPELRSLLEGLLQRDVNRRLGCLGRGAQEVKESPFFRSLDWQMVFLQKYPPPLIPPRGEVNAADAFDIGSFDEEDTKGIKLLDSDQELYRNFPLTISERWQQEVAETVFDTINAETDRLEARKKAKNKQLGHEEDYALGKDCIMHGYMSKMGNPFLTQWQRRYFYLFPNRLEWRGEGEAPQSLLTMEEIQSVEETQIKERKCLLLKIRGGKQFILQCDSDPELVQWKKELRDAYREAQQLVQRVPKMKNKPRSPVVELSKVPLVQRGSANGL
Myeloid diff MLP – induction of myeloid progenitor differentiation, primary screen, cell-based, flow cytometry, MLPCN library; ER-HoxA9 myeloid progenitors, lysozyme-GFP differentiation; calls only at 10 µM; 1% of 360,000 active;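 active means normalized GFP-positive differentiation at or above the plate's own cutoff, the solvent-only control mean plus 3 SD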;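 further: cells exposed to compound for four days before flow analysis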
SKN-1 block – suppressors of acrylamide-induced Pgst-4::GFP reporter in worms, primary screen, SKN-1 inhibitor project, whole organism, uHTS, GFP/RFP fluorescence ratio, strain VP596. C. elegans VP596 Pgst-4::GFP/RFP ratio, 24 h. inhibition, % at 21.8 µM. 0.49% of 360,000 active;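 active means interference check ratio from 0.5 to 1.5 plus GFP to RFP signal ratio inhibition reaching or exceeding a fixed threshold, cut at about 30% in these data, passing the limit was not always enough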
Rce1 inhib – yeast Rce1p protease inhibitors, primary screen, biochemical, fluorescence, cell-free homogeneous; calls only; CAAX prenyl protease 2 (Saccharomyces cerevisiae (strain ATCC 204508 / S288c)), Q03530; 0.27% of 290,000 active; yeast membranes, quenched prenylated peptide cleavage fluorescence;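 active means fall in fluorescence gain of 50% or more versus controls, with final raw signal at or below 3038400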
Rin1 Abl inh – inhibitors of Rin1-Abl protein binding, primary screen, biochemical, TR-FRET | 0.4% of 360,000 active | AID 588664, 2011 | Tyrosine-protein kinase ABL1 (Homo sapiens) + Ras and Rab interactor 1 (Homo sapiens), … | inhibition, % at 7.35 µM; in the data active means inhibition above about 5%, passing the limit was not always enough
Hits are given with their value; 0 = inactive; - = no result shown; + = active, no number. Rows were chosen to be rich in hits. Some 2.6% of all compounds tested hit in one or more screens of this group.

SMILES	T cell modulator	GRK2 aptamer HTS	Myeloid diff MLP	SKN-1 block	Rce1 inhib	Rin1 Abl inh
Cn1ncc2c(NCc3cccc(C(F)(F)F)c3)c(C(=O)O)cnc21	0	55	-	-	0	-
COc1ccc(-c2csc(/C(C#N)=C\c3ccc(OC)c([N+](=O)[O-])c3)n2)cc1	0	90	0	0	0	0
O=C(Nc1ccc(Cl)c([N+](=O)[O-])c1)C(Sc1ccccc1)c1ccccc1 (centres undefined)	0	0	0	0	+	0
CN(C)CCn1nnc2c(=O)oc3ccccc3c21	0	0	0	0	0	0
C/C=C(\C)C(=O)Nc1cccc(C2=NOC3(C2)C[C@@H](C(N)=O)N(C(=O)/C(C)=C/C)C3)c1 (some centres undefined)	0	0	0	0	0	0
COc1ccc(C(=O)N[C@H](C(=O)Nc2nc3c(s2)CCCC3)C(C)C)cc1	0	0	0	0	0	0
Cc1ccc(-c2nnn(C/C(N)=N/O)n2)cc1	0	0	0	0	0	0
Cn1ncc(C#N)c1/N=C/N1CCCC1	0	0	0	42	0	0
CCc1ccc(NC(=O)c2cnc(N3CCN(c4ccccn4)CC3)c3ccccc23)cc1	0	0	0	0	+	0
COc1cccc(/C=N/NC(=O)c2oc3nc(-c4ccccc4)cc(-c4ccco4)c3c2N)c1	0	0	0	0	0	0
COc1ccc(C(=O)NNC2=NCCCCC2)cc1	0	0	0	0	0	0
Cc1cnc(SCc2cnc(C)nc2N)nc1	0	0	0	0	0	0
C=C(C)C(=O)Nc1cccc(C2=NOC3(C2)C[C@H](C(N)=O)N(C(=O)c2ccccc2C(=O)c2ccccc2)C3)c1 (some centres undefined)	0	91	0	0	0	0
COc1ccc(NC(=O)COC(=O)CCCOc2ccc(Cl)cc2Cl)cc1Cl	0	0	0	0	0	0
CN(C)CC(=O)c1c(N)n(Cc2ccccc2)c(=O)n(C)c1=O	0	0	0	0	0	0
CC(=O)NCCc1cc2cc(C)c(C)cc2[nH]c1=O	0	0	0	32	0	0
CC1(C)C(O)=C(c2nc3ccccc3[nH]2)C(=N)N1c1ccccc1	0	0	+	0	0	0
COC(=O)c1cc2ccccc2c([N+](=O)[O-])c1O	-	-	0	0	-	0
Cc1nc(NC(=O)C2CC3CCCC(C2)C3=O)sc1C (centres undefined)	0	0	0	33	0	0
CC(C)N(C(=O)CO/N=C/c1cccc([N+](=O)[O-])c1)C(C)C	0	0	0	0	0	0
O=C(CSc1nc2ccccc2o1)c1ccc2c(c1)OCCO2	0	0	0	36.6	-	0
Cc1cccc(OCc2nnc(-c3ccc(F)cc3)o2)c1	0	0	0	0	-	0
Cc1cc(C)n2nc(-c3ccsc3-n3c(C)ccc3C)cc2n1	0	0	+	0	0	0
O=C(Nc1ccc(-c2nc3ncccc3o2)cc1)c1ccc(Br)o1	0	0	0	38	0	0
CCN1C(=S)SC(=O)C1=C1C=C(C)OC(C)=C1	0	0	0	44.0	0	0
SMILES	T cell modulator	GRK2 aptamer HTS	Myeloid diff MLP	SKN-1 block	Rce1 inhib	Rin1 Abl inh
c1ccc(-c2nc(CSc3nnc(-c4cccs4)o3)cs2)cc1	0	0	0	29.1	0	0
CCCCCCCCNc1ncnc2ccccc12	0	0	0	50.6	0	0
OCCN1CCN(CC(O)COc2ccc(C34CC5CC(CC(C5)C3)C4)cc2)CC1 (centres undefined)	0	0	+	0	0	0
CN(C)CCCNC(=S)N(CCO)Cc1cc2cc3c(cc2[nH]c1=O)OCO3	0	0	0	0	-	0
Cc1c(NC(=O)c2ccc(Cl)nc2)cccc1-c1nc2cccnc2s1	0	0	0	0	0	0
Cc1cc(/C=C(\C#N)C(=O)NCc2ccco2)c(C)n1-c1ccc(C(=O)O)cc1	0	0	0	0	0	0
COc1ccc(-c2nn(-c3ccccc3)cc2C(=O)Nc2nccs2)cc1	0	0	0	0	0	0
